The results in this text go back to PMC11636628 (Journal of receptor and signal transduction research, 2024).

For assay [1], the target named is T1, rat CB2 (Rattus norvegicus, UniProt Q9QZN9).
T1 sequence (Q9QZN9 1-360): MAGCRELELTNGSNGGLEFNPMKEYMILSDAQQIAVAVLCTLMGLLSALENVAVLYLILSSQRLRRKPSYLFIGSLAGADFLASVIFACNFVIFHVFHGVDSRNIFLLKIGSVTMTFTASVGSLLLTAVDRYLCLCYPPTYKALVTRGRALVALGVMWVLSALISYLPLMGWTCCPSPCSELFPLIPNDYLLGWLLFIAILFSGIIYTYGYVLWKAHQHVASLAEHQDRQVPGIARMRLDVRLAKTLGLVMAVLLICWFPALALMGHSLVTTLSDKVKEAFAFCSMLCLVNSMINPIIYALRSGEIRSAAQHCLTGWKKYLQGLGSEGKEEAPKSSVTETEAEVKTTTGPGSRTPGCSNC
The experiment in a line: thallium flux, HEK/GIRK cells. In kind it is cell-based. The method, boiled down:
(§1)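 HEK/GIRK cells were made to stably express the receptor by ViaFect transfection with a pIRESpuro3 construct and selected with 1 μg/mL puromycin. Cells (15,000/well) were seeded overnight at 37 °C. They were loaded with 1.2 μM Thallos-AM in HBSS/20 mM HEPES pH 7.3 for 1 h at RT. Compound or DMSO was added, then 12 mM Tl2SO4 stimulus buffer with agonist 140 s later. The 145–155 s slope was vehicle-subtracted, normalized to maximal JWH133 signal and fit with a four-parameter logistic. Triplicate, three to five experiments.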

For the next assay, the target named is human CB2 (Homo sapiens, UniProt P34972). The assay is described as follows: thallium flux, HEK/GIRK cells. Format: cell-based. A digest of the protocol:
as §1

Assay [2] has as its target T2, rat CB1 (Rattus norvegicus, UniProt P20272). The experiment in a line: thallium flux, HEK/GIRK cells. In kind it is cell-based.
Another assay concerns the target human CB1 (Homo sapiens, UniProt P21554). The experiment in a line: thallium flux, HEK/GIRK cells. In kind it is cell-based.
The target in assay [3] is T1, rat CB2. The assay is described as follows: [3H]CP55940 competition, HEK/GIRK membranes. In kind it is binding.
Assay [4] concerns the target T2, rat CB1. The assay is described as follows: PI hydrolysis, [3H]inositol phosphate chromatography, HEK/Gqi9 cells. Format: cell-based. The method, boiled down:
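HEK293 cells stably expressing Gqi9 were transfected with a pIRESpuro3 receptor construct and puromycin-selected. They were seeded at 1.5 X 10^5 cells/well and assayed after 48 h. Cells were labelled overnight with 0.4 μCi myo-[3H]inositol in inositol-free DMEM with 5% dialyzed FBS. Agonists were added at 5x in 50 mM LiCl/250 mM HEPES pH 7.25 for 30 min at 37 °C. Reactions were stopped with boiling EDTA pH 8.0, and [3H]inositol phosphates were resolved on Dowex AG1-X8 and scintillation counted.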

For assay [5], the target named is T1, rat CB2. The assay is described as follows: thallium flux, HEK/GIRK cells, compound alone. In kind it is cell-based.

The structures appear in SMILES notation.

Sequence of human CB2 (P34972 whole entry): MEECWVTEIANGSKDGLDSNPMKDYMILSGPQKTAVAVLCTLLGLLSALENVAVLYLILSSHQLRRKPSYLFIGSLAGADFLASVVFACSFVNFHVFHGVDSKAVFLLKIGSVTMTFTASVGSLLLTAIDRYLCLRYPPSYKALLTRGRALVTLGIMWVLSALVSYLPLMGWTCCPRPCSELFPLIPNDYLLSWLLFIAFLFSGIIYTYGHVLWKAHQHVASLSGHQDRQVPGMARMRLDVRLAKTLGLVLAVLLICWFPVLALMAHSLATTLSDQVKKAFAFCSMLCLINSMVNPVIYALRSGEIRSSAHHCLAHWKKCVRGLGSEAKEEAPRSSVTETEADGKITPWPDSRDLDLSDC
Sequence of human CB1 (P21554 whole entry): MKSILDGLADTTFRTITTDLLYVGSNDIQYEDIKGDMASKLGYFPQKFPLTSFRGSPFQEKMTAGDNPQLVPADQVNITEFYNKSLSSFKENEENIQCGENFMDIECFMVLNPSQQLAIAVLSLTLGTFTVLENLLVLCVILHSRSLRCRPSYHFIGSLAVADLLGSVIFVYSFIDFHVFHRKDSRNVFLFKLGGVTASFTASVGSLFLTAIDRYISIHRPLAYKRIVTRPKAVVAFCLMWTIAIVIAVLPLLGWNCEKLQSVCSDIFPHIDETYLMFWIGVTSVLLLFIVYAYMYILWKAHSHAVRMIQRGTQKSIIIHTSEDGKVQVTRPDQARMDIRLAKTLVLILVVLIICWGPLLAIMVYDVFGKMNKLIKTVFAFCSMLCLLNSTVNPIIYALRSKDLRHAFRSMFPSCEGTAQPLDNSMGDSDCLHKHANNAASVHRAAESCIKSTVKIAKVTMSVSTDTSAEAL
T2 sequence (P20272 whole entry): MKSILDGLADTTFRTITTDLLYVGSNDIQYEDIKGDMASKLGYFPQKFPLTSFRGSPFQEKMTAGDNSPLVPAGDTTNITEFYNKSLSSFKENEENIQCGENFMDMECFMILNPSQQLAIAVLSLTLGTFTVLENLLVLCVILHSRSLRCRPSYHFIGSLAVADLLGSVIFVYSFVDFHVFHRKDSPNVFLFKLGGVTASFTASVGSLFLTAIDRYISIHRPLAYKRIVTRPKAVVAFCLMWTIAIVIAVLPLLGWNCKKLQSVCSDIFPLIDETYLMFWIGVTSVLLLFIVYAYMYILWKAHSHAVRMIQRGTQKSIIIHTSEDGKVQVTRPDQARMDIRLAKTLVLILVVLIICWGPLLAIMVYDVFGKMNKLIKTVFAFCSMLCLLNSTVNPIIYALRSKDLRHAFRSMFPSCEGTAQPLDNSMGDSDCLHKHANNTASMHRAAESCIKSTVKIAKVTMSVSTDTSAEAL

Usually EC50 stands for the concentration at which the effect is half-maximal. The low end stands for higher potency in that assay, the high end for lower potency in that assay. As to `CCCCC/C=C\C/C=C\C/C=C\C/C=C\CCCC(=O)OC(CO)CO` [2-AG], the EC50 at rat CB2 [1] was 49 nM; on human CB2, 145 nM.

With `CCCCC/C=C\C/C=C\C/C=C\C/C=C\CCCC(=O)NCCCl` [ACEA, N-(2-Chloroethyl)-5Z,8Z,11Z,14Z-eicosatetraenamide], the EC50 at rat CB1 [2] was 20 nM; on human CB1, 60.3 nM; on rat CB2 [1] it was 251 nM; on human CB2, 1700 nM.

As usually defined, the IC50 is the concentration that gives 50% inhibition. Turning to `COc1ccc(C(=O)c2c(C)n(CCN3CCOCC3)c3cc(I)ccc23)cc1` [AM630], the IC50 at rat CB2 [3] is 72.4 nM.

Consider `Cc1c(Br)cn(Cc2ccc(F)cc2)c(=O)c1NC(=O)C1CCCCCC1` [EC21a], for which the figures for the EC50 on rat CB1 [4] and at rat CB2 [5] were 1700 nM and 100 nM, respectively.

Consider `CCCC(C)(C)c1ccc2c(c1)OC(C)(C)[C@@H]1CC=C(C)C[C@@H]21` [JWH133], for which the EC50 at human CB1 is 1230 nM; on rat CB2 [1], 537 nM; at human CB2 it was 275 nM.
